High-throughput results (PubChem BioAssay)
A selection: hits, their analogues and other compounds. The true share with any hit is near 3.8%.
rCAG RNA binder – molecules binding r(CAG) RNA repeats; r(CAG) RNA repeat, TO-PRO-1 dye displacement fluorescence; inhibition, % at 3 µM; 370,000 tested, 1.3% active; AID 651821;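 active = inhibition above the plate cutoff, the mean of all test compounds on that plate plus 3 SD, cut at about 35% in these data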;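 note: higher means more dye released from RNA so lower well fluorescence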
T cell modulator – modulates CD8 T cell binding to vesicles | 2C CD8+ T cell-vesicle binding, flow cytometry; active compounds read low | response (vesicle binding), % at 7 µM | 330,000 tested, 0.068% active | AID 2052;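 active = response, share of CD8 T cells binding vesicles, and their 90th percentile fluorescence all below set limits, cut at about 80% in these data, passing the limit was not always enough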;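 note: values below 100% mean blocked vesicle binding to the CD8+ T cells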
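Read-out – percent CD8+ FL2 mean versus row control · System – murine 2C transgenic CD8+ T lymphocytes · Times – 1.5 h cell–vesicle binding at 37 °C, then 20 min icy labelling · Control set – naked vesicles low, QL9 vesicles with vehicle high · Detection – cytometric PE anti-B7-1 and Alexa647 anti-CD8 signals after 1% paraformaldehyde fixation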
Granule exo inh – blocks lytic granule exocytosis. TALL-104 LAMP-1 surface exposure, flow cytometry; cells stimulated with thapsigargin and PMA. inhibition, % at 10 µM. 360,000 tested, 0.66% active;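 active = inhibition above about 55%, limit read from the data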
Beta2AR agonist – activates human beta-2 adrenergic receptor causing internalization; Am2.2-beta2AR cells, FAP receptor internalization, flow cytometry; response, % (test concentration not listed); 340,000 tested, 0.43% active;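 active = response above a set limit, near 3 SD of response in nonfluorescent compounds, cut at about 42% in these data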
Target sequence (P07550 whole entry, looked up): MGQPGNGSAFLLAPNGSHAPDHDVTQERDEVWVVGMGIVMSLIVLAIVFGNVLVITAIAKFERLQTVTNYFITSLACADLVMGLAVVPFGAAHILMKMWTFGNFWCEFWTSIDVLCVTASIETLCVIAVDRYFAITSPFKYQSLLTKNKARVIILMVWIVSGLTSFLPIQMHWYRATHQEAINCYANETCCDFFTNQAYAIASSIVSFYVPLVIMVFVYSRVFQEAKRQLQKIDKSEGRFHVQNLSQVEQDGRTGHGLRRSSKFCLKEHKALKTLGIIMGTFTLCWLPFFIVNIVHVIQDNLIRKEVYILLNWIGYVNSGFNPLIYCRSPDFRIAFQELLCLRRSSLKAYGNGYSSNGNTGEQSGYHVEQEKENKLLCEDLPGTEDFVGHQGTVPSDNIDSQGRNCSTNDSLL
V-ATPase pH – regulators of yeast V-ATPase proton transport | S. cerevisiae, pHLuorin cytosolic pH fluorescence | response, % at 10 µM | 350,000 tested, 0.37% active; in the data active = response mostly above about 7.3%, no sharp cut-off; inactive = mostly below about 5.4%; note: actives read high
MPTP block – permeability transition pore inhibition | isolated mouse mitochondria, Ca2+ swelling absorbance, 30 min | inhibition, % at 10 µM | 360,000 tested, 1.4% active | AID 602449;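 active = inhibition of 50% or more, scaled per plate between neutral and stimulator controls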
rCAG bind conf – r(CAG) RNA repeat binding, confirmation. shares compounds with rCAG RNA binder. TO-PRO-1 dye displacement fluorescence. inhibition, % at 3 µM. 4,300 tested, 70% active;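 active = inhibition above a per-plate cutoff, the mean inhibition of sample wells plus 3 SD, cut at about 35% in these data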;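 note: loss of TO-PRO-1 fluorescence as compound displaces dye from 1x1 AA loop RNA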
dCAG dye counter – counter-screen for rCAG RNA binders: DNA CAG dye complex inhibitors; AID 652068; 4,300 tested, 94% active; inhibition, % at 3 µM; d(CAG) DNA oligo TO-PRO-1 dye displacement, fluorescence; shares compounds with rCAG RNA binder;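 active = inhibition above its plate's cutoff, the mean test-well inhibition plus 3 SD, cut at about 4.8% in these data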;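 note: hits displace the dye from DNA and so lower well fluorescence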
dCAG dye DR – disrupts DNA CAG TO-PRO-1 complex in dose response. shares compounds with rCAG RNA binder. DNA CAG/GTC duplex TO-PRO-1 dye displacement fluorescence. IC50, µM. 250 tested, 20% active; in the data active = IC50 below about 10 µM
Each line names hits and unclear results; the compound was inactive in the other large screens (follow-up assays come after a bar, where shown).

COC(=O)[C@@H](Cc1ccccc1)N[C@H](/C=C/c1ccccc1)[C@@H](O)Cc1ccccc1	none (no result: T cell modulator, Granule exo inh, Beta2AR agonist, V-ATPase pH, MPTP block)
COc1cccc(C2C(C(=O)c3cc4ccccc4o3)=C(O)C(=O)N2c2cc(C)on2)c1OC (stereo not drawn)	rCAG RNA binder 50.7 | rCAG bind conf 44.5 | dCAG dye counter 11.6
COc1ccc(CC(=O)Nc2ccc(S(=O)(=O)Nc3cc(C)on3)cc2)cc1	none
COc1cccc(Cn2cc(COC(=O)NCC(C)C)nn2)c1	none (no result: T cell modulator, Granule exo inh, Beta2AR agonist, V-ATPase pH, MPTP block)
COC(=O)C1=C(O)/C(=C\c2ccc(CNS(=O)(=O)c3ccccc3)o2)N=C1C	none
O=C(O)c1ccccc1-c1ccccc1C(=O)Nc1ccc(-c2nc3cc(Cl)ccc3o2)cc1	rCAG RNA binder 71 | rCAG bind conf 85 | dCAG dye counter 54
CCN(CC)CCCNC(=O)CSc1nnc(-c2ccncc2)n1-c1ccc(OC)cc1	none (no result: T cell modulator, Granule exo inh, Beta2AR agonist, V-ATPase pH, MPTP block)
CCOC(=O)[C@]12CCCCC/C=C\1N(CCc1ccc(Cl)cc1)C(=O)[C@H]2CC(=O)NCCc1ccccc1OC	none (no result: T cell modulator, Granule exo inh, Beta2AR agonist, V-ATPase pH, MPTP block)
CCn1nc(NC(=O)c2ccncc2)c2cc3ccccc3nc21	none
CCn1c(N2CCN(C(=O)c3ccco3)CC2)nc2ccccc21	none
O=C(NC(C(=O)N/N=C/c1cc([N+](=O)[O-])ccc1O)c1n[nH]c(=O)c2ccccc12)c1ccccc1 (stereo not drawn)	rCAG RNA binder 84 | rCAG bind conf 66 | dCAG dye counter 28
Cc1ccc([C@H]2C(C(=O)O)=CC[C@@H](c3ccc(C)cc3)N2S(=O)(=O)c2ccccc2C)cc1	rCAG RNA binder 75 | rCAG bind conf 62 | dCAG dye counter 27
O=C(C(=O)N1CCC(CNS(=O)(=O)c2cccc(C(F)(F)F)c2)CC1)c1cc2ccccc2o1	none (no result: T cell modulator, Granule exo inh, Beta2AR agonist, V-ATPase pH, MPTP block)
Cc1ccc(C)c(S(=O)(=O)Nc2nc(C)c(C(=O)Nc3ccccc3)s2)c1	rCAG RNA binder 46.3 | rCAG bind conf 36.1 | dCAG dye counter 9.0
CC(C)(C)NC(=O)C(c1ccnc2ccccc12)n1c(=O)c(-c2ccco2)nc2ccccc21 (stereo not drawn)	rCAG RNA binder 36 (no result: T cell modulator, Beta2AR agonist, V-ATPase pH) | rCAG bind conf inactive | dCAG dye counter 15
O=S(=O)(O)c1cc(Cl)cc(N=Nc2ccc(O)cc2O)c1O	rCAG RNA binder 91 (no result: T cell modulator) | rCAG bind conf 67 | dCAG dye counter 31
Cc1cccc(N2CCN(C(=O)Cc3c(C(=O)O)[nH]c4ccc(Cl)cc34)CC2)c1C	rCAG RNA binder 50 | rCAG bind conf 72 | dCAG dye counter 37
Cc1nc(NS(=O)(=O)c2ccccc2)sc1C(=O)N/N=C/c1ccccc1	rCAG RNA binder 68.8 | rCAG bind conf 42.5 | dCAG dye counter 10.6
COc1ccc2ccccc2c1C=Nn1c(-c2n[nH]c3c2CCC3)n[nH]c1=S	rCAG RNA binder 48 (no result: T cell modulator, Granule exo inh, Beta2AR agonist, V-ATPase pH, MPTP block) | rCAG bind conf 49 | dCAG dye counter 18
COc1cc2c(cc1OC)C(c1ccccc1)N(Cc1ccc(S(=O)(=O)NC(=O)c3ccco3)cc1)CC2 (stereo not drawn)	rCAG RNA binder 39.8 (no result: T cell modulator, Beta2AR agonist, V-ATPase pH) | rCAG bind conf 39.4 | dCAG dye counter 11.3
Cc1cccc(N2C(=O)C(O)=C(C(=O)c3cccs3)C2c2ccccc2)n1 (stereo not drawn)	none
Cc1cccc(N2C(=O)C(O)=C(C(=O)c3cccs3)C2c2cccc(Oc3ccccc3)c2)n1 (stereo not drawn)	rCAG RNA binder 45 | rCAG bind conf 40 | dCAG dye counter 10
O=C(Cn1nnc(-c2cccc(C(F)(F)F)c2)n1)NNS(=O)(=O)c1cccc(C(F)(F)F)c1	rCAG RNA binder 54 | rCAG bind conf 38 | dCAG dye counter 10
O=S1(=O)N[C@H](Cc2ccccc2)COc2cc(N3CCCC3)ccc21	none (no result: T cell modulator, Granule exo inh, Beta2AR agonist, V-ATPase pH, MPTP block)
O=C(CSc1nc2ccccc2[nH]1)NN=Cc1ccccc1C(=O)O	none (no result: T cell modulator, Granule exo inh, Beta2AR agonist, V-ATPase pH, MPTP block)
CC(=O)c1sc(NS(=O)(=O)c2ccc(C)cc2)nc1C	none
O=C1NC(=S)S/C1=C\C=C\c1ccc([N+](=O)[O-])o1	rCAG RNA binder 67.1, V-ATPase pH 54.0 (no result: T cell modulator) | rCAG bind conf 70.0 | dCAG dye counter 35.6
O=C(CSc1nc2ccccc2n1Cc1ccc(Cl)cc1)N/N=C/c1ccccc1C(=O)O	rCAG RNA binder 53 | rCAG bind conf 56 | dCAG dye counter 18
COC(=O)N1C[C@H](OCc2ccccc2)[C@H]2C[C@@H]1c1ccccc1O2	none (no result: T cell modulator, Granule exo inh, Beta2AR agonist, V-ATPase pH, MPTP block)
CCc1nc2sc3c(c2c(=O)o1)CCCC3	none
N#C/C(=C\c1ccc(N2CCOCC2)o1)c1nc2ccccc2[nH]1	none
Cc1ccc([C@@H]2CC=C(C(=O)O)[C@H](c3ccccc3)N2S(=O)(=O)c2ccccc2C)cc1	rCAG RNA binder 55 | rCAG bind conf 57 | dCAG dye counter 20
CCCCCCCCNC(=O)C1CSCCS(=O)(=O)N1Cc1ccc(OC)cc1 (stereo not drawn)	none (no result: T cell modulator, Granule exo inh, Beta2AR agonist, V-ATPase pH, MPTP block)
Cc1cc(NS(=O)(=O)c2ccc(NC(=O)COc3ccc(Br)cc3)cc2)nc(C)n1	rCAG RNA binder 36 | rCAG bind conf 35 | dCAG dye counter 10
O=C(N/N=C/c1ccc([N+](=O)[O-])o1)c1cn(-c2ccccc2)nc1-c1ccccc1	rCAG RNA binder 39 | rCAG bind conf inactive | dCAG dye counter 10
O=C(O)c1ccccc1-c1ccccc1C(=O)Nc1ccc2c(c1)[nH]c(=O)c1ccccc12	rCAG RNA binder 68 | rCAG bind conf 62 | dCAG dye counter 27
Cc1ccc(NC(=S)Nc2cc(-c3ccccc3)[nH]n2)cc1Cl	none
CCCCOCCCNC(=O)C[C@@H]1C[C@]2(C(=O)OCC)CCC3=C2N(CCC3)C1=O	none (no result: T cell modulator, Granule exo inh, Beta2AR agonist, V-ATPase pH, MPTP block)
C[C@H]1CN(C(=O)OC(C)(C)C)CCN1c1ccc(Br)c(C#N)c1	none (no result: T cell modulator, Granule exo inh, Beta2AR agonist, V-ATPase pH, MPTP block)
COC(=O)C1=C(O)/C(=C\c2ccc(CNC(=O)C(=O)Nc3ccc(C)c(C)c3)o2)N=C1C	rCAG RNA binder 56, Beta2AR agonist 70 | rCAG bind conf inactive | dCAG dye counter 12
Cc1cccc(C)c1NC(=O)C(c1ccccc1)n1c(=O)c(-c2ccco2)nc2ccccc21 (stereo not drawn)	none (no result: T cell modulator, Beta2AR agonist, V-ATPase pH)
Cc1ccc(S(=O)(=O)Nc2nc(C)c(C(=O)NN)s2)cc1	rCAG RNA binder 58.5 | rCAG bind conf inactive | dCAG dye counter inactive
CCOC(=O)C(C)N1C(=O)S/C(=C\c2ccc(-c3ccccc3C(=O)O)o2)C1=O (stereo not drawn)	rCAG RNA binder 37 | rCAG bind conf 40 | dCAG dye counter 12
